According to ChEMBL document CHEMBL1926611, “Synthesis and biological evaluation of 4-[3-chloro-4-(3-fluorobenzyloxy)anilino]-6-(3-substituted-phenoxy)pyrimidines as dual EGFR/ErbB-2 kinase inhibitors” (Bioorg Med Chem, 2012):

Columns and labels:
A-431 = test: Cytotoxicity against human A431 cells overexpressing EGFR after 72 hrs by MTT assay; details: A-431, 72 h
[1] = target: Epidermal growth factor receptor (Homo sapiens, UniProt P00533); test: Inhibition of human EGFR preincubated 2 hrs prior addition of ATP by HTRF assay
[2] = target: Receptor tyrosine-protein kinase erbB-2 (Homo sapiens, UniProt P04626); test: Inhibition of human ErbB2 preincubated for 2 hrs prior addition of ATP by HTRF assay
How it was run: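 Wild-type ErbB-2(676–1255) was used in an HTRF KinEASE-TK format. Kinase, substrate peptide and inhibitor were combined, and ATP started the reaction. Detection used Eu-cryptate anti-phosphotyrosine antibody plus XL665-streptavidin, with time-resolved FRET read after 320 excitation. The emission ratio across ten concentrations (0.01–10,000 nM, including no inhibitor) gave IC50, with duplicate reactions and ≥2 independent determinations.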

SK-OV-3 = test: Cytotoxicity against human SKOV3 cells overexpressing ErbB2 after 72 hrs by MTT assay; details: SK-OV-3, 72 h

Chain of Epidermal growth factor receptor (P00533 whole entry): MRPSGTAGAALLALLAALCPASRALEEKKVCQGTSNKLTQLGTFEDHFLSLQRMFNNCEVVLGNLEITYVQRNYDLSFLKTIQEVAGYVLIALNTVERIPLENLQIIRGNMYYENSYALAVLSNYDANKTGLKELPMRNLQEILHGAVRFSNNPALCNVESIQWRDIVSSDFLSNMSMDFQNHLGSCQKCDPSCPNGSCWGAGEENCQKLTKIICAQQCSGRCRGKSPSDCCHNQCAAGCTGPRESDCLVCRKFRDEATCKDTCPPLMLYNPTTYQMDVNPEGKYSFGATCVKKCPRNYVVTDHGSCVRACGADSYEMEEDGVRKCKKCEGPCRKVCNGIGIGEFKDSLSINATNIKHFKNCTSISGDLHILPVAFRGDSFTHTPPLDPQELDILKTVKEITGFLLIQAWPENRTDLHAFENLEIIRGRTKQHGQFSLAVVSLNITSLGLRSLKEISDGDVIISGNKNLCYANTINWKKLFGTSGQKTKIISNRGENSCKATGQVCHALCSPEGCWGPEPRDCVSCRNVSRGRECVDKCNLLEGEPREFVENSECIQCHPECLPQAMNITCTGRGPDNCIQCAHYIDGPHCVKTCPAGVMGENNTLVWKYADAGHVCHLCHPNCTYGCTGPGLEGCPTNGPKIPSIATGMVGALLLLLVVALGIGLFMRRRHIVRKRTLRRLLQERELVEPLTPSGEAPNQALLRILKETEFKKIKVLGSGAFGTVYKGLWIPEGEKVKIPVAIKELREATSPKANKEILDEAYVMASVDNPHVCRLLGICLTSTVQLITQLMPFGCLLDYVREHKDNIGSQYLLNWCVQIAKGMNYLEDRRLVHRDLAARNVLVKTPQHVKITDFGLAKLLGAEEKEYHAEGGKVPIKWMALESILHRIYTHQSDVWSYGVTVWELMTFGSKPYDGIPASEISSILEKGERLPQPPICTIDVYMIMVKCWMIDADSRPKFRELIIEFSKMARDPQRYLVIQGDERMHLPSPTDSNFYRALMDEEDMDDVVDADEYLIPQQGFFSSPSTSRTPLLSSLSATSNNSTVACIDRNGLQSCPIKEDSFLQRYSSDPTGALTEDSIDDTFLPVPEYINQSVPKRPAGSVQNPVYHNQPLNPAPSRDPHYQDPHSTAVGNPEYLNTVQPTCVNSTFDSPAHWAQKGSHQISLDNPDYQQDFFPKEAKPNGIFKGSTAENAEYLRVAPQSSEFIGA
Chain of Receptor tyrosine-protein kinase erbB-2 (P04626 whole entry): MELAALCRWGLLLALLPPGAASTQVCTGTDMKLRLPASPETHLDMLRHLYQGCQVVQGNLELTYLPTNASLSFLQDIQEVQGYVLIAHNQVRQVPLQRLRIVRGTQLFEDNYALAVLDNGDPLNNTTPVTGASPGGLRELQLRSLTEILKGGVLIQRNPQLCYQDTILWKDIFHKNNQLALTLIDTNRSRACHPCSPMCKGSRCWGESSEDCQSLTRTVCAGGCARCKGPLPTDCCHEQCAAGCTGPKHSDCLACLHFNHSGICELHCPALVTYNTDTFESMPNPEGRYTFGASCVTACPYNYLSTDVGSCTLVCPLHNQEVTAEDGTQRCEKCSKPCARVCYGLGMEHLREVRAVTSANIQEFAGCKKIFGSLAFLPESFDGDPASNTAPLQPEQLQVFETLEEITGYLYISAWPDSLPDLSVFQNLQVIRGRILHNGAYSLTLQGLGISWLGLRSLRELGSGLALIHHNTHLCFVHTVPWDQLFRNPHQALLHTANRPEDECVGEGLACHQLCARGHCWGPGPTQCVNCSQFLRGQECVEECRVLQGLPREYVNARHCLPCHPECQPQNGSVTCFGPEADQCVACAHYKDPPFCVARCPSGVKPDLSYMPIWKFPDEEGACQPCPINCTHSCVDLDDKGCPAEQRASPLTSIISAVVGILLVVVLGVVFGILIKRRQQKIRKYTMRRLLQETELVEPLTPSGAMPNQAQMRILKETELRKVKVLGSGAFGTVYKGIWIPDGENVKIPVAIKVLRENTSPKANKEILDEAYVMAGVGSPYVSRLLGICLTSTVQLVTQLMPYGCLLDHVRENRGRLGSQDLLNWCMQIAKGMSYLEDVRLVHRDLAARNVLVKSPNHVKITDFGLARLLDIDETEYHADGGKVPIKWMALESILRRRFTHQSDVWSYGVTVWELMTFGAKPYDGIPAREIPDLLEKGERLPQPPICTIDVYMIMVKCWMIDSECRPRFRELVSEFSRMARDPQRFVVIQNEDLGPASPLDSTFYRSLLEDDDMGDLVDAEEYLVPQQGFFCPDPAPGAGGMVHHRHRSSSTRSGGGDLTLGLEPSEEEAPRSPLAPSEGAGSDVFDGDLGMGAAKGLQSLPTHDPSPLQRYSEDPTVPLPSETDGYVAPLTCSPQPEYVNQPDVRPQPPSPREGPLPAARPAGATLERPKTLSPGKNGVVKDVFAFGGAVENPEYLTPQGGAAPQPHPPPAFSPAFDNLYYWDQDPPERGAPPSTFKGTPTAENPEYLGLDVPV

Row | IC50 [1] [µM] | IC50 [2] [µM] | Structure (SMILES) | IC50 (A-431) [µM] | IC50 (SK-OV-3) [µM]
1 | 0.473 | 0.559 | Nc1cccc(Oc2cc(Nc3ccc(OCc4cccc(F)c4)c(Cl)c3)ncn2)c1 | 8.92 | 12.2
2 | 0.108 | 0.135 | CC(=O)Nc1cccc(Oc2cc(Nc3ccc(OCc4cccc(F)c4)c(Cl)c3)ncn2)c1 | 12 | 3.95
3 | 0.037 | 0.029 | C=CC(=O)Nc1cccc(Oc2cc(Nc3ccc(OCc4cccc(F)c4)c(Cl)c3)ncn2)c1 | 3.25 | 0.89
4 | > 10 | > 10 | O=C(Nc1cccc(Oc2cc(Nc3ccc(OCc4cccc(F)c4)c(Cl)c3)ncn2)c1)c1ccc([N+](=O)[O-])cc1 | 6.72 | 10.2
5 | 0.061 | 0.042 | Nc1cc(Nc2cccc(Oc3cc(Nc4ccc(OCc5cccc(F)c5)c(Cl)c4)ncn3)c2)ncn1 | 4.24 | 0.71
6 | 0.627 | 0.834 | O=C(Cc1cc(F)c(F)cc1F)Nc1cccc(Oc2cc(Nc3ccc(OCc4cccc(F)c4)c(Cl)c3)ncn2)c1 | 9.29 | 26.1
7 | 0.821 | 1.29 | O=C(/C=C/c1ccc(F)cc1)Nc1cccc(Oc2cc(Nc3ccc(OCc4cccc(F)c4)c(Cl)c3)ncn2)c1 | 18.1 | > 30
8 | 0.523 | 1.23 | COc1ccc(/C=C/C(=O)Nc2cccc(Oc3cc(Nc4ccc(OCc5cccc(F)c5)c(Cl)c4)ncn3)c2)cc1OC | > 20 | > 30
9 | > 10 | > 10 | COc1ccc(OCC(=O)Nc2cccc(Oc3cc(Nc4ccc(OCc5cccc(F)c5)c(Cl)c4)ncn3)c2)cc1OC | 6.42 | –

More lines, now with the values behind:

Row | Structure (SMILES) | IC50 [1] [µM] | IC50 [2] [µM] | IC50 (A-431) [µM] | IC50 (SK-OV-3) [µM]
10 | O=[N+]([O-])c1cccc(Oc2cc(Nc3ccc(OCc4cccc(F)c4)c(Cl)c3)ncn2)c1 | 1.2 | 2.42 | 10.4 | > 30
11 | CCOC(=O)/C=C/C(=O)Nc1cccc(Oc2cc(Nc3ccc(OCc4cccc(F)c4)c(Cl)c3)ncn2)c1 | 0.129 | 0.196 | 7 | 1.29
12 | CCOC(=O)CNc1cccc(Oc2cc(Nc3ccc(OCc4cccc(F)c4)c(Cl)c3)ncn2)c1 | – | 0.219 | – | 9.18
13 | N#CCC(=O)Nc1cccc(Oc2cc(Nc3ccc(OCc4cccc(F)c4)c(Cl)c3)ncn2)c1 | 0.048 | 0.038 | 5.17 | 8.42
14 | Fc1cccc(COc2ccc(Nc3cc(Oc4cccc(NCc5ccccc5)c4)ncn3)cc2Cl)c1 | > 10 | > 10 | 3.11 | 17.9
15 | O=C(/C=C/c1ccccc1)Nc1cccc(Oc2cc(Nc3ccc(OCc4cccc(F)c4)c(Cl)c3)ncn2)c1 | 1.67 | 3.74 | 11.2 | 20.7
16 | O=C(COc1ccccc1)Nc1cccc(Oc2cc(Nc3ccc(OCc4cccc(F)c4)c(Cl)c3)ncn2)c1 | 0.065 | 0.079 | 14.9 | 9.1
17 | O=C(COc1cc(F)c(F)c(F)c1)Nc1cccc(Oc2cc(Nc3ccc(OCc4cccc(F)c4)c(Cl)c3)ncn2)c1 | 0.721 | 2.14 | 13.2 | > 30
18 | CS(=O)(=O)CCNCc1ccc(-c2ccc3ncnc(Nc4ccc(OCc5cccc(F)c5)c(Cl)c4)c3c2)o1 [LAPATINIB] | – | – | – | 2.99
